Marks after values point to notes of the source that are not given here.
How the values were obtained:
gastric mucosa = experiment: Acute ulcerogenic activity; assay type: in vivo; details: rats
Procedure, shortened: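 Rats; controls received 0.5% carboxymethyl cellulose. After dosing, rats were fed a normal diet for 17 h and then killed. Stomachs opened along the greater curvature and mucosa examined under microscopy. Scoring: 0.5 redness, 1 spot ulcer, 1.5 haemorrhagic streaks, 2 ulcers >3 but <5, 3 ulcers >5. Severity index = treated-group mean score minus control mean.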

[1] = tested on: carrageenan-induced rat-paw edema; experiment: Carrageenan-induced rat-paw edema, in vivo anti-inflammatory activity; parameters: species or system Wistar rats; details: oral, dose equimolar to ibuprofen 20 mg/kg; for Anti-inflammatory activity (% inhibition ± SEM) 3 hours: 3 hours post-carrageenan; for Anti-inflammatory activity (% inhibition ± SEM) 4 hours: 4 hours post-carrageenan
[2] = tested on: NO (nitrite) in RAW264.7 mouse macrophages; experiment: Nitric oxide; assay type: cell-based; details: 20 µM compound, LPS-stimulated, LPS alone 20.46±1.03
TNFα = experiment: In vitro TNFα assay; assay type: cell-based; details: Mus musculus, RAW264.7, read-out: TNFα inhibition
Procedure, shortened: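 Macrophages grown in RPMI 1640 with 10% FBS, penicillin and streptomycin. Cells preincubated with cytochalasin D (2.5 μM/10^6 cells) for 30 min, then seeded at 2×10^6 cells/mL. LPS added with test compound or celecoxib at 20 μM for 24 h. Supernatant TNFα measured by sandwich ELISA (TMB substrate, 30 min dark, H2SO4 stop, A450) against kit standard.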

Structure (SMILES)	Gastric ulceration / mucosal damage (histopathology, in words) (gastric mucosa; 60 mg/kg)	Ulcerogenic activity (severity index ± SEM) (gastric mucosa; 60 mg/kg oral, killed after 17 hours, mean score minus control score)	Anti-inflammatory activity (% inhibition ± SEM) 3 hours [1]	Anti-inflammatory activity (% inhibition ± SEM) 4 hours [1]	NO (nitrite/mg, mmol/mg) 20 µM [2] [mmol/mg]	NO (nitrite/mg, mmol/mg) 20 µM ([2]; listed as celecoxib) [mmol/mg]	inhibition at 20 µM (TNFα) [%]
CC(C)Cc1ccc(C(C)C(=O)O)cc1 (stereo not drawn) [Ibuprofen, ibuprofen]	mucosal cell damage	1.16±0.4	81.32±0.59 ^a %	79.23±0.4 ^a %			
c1ccc(COc2ccc(-c3nn(-c4ccccc4)cc3CNc3ccccc3)cc2)cc1 [Compound 5a, N-((3-(4-(Benzyloxy)phenyl)-1-phenyl-1H-pyrazol-4-yl)methyl)aniline]			50.77±4.28 ^c %	47.91±4.39 ^c %			
Cc1ccc(-c2cc(C(F)(F)F)nn2-c2ccc(S(N)(=O)=O)cc2)cc1 [Celecoxib, celecoxib]					7.53 ± 0.23	7.53	72
